Assay outcomes deposited in PubChem BioAssay by Sanford-Burnham Center for Chemical Genomics.
Sampled rows, rich in hits. Any-hit rate of the full collection: about 2.9%.
SENP8 block-1: inhibitors of human SENP8 protease | recombinant SENP8, Nedd8 substrate fluorescence | inhibition, % at 20 µM | 360,000 tested, 0.64% active | Q96LD8; in the data active means inhibition mostly above about 40%, no sharp cut-off; inactive means mostly below about 27%
Target sequence (Q96LD8 whole entry, looked up): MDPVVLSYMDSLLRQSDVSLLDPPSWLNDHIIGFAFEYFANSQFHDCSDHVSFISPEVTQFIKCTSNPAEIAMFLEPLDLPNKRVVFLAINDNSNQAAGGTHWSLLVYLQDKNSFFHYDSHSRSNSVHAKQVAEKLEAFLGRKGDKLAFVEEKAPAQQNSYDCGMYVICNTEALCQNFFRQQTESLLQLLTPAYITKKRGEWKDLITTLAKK
SENP6 block: inhibitors of human SENP6 protease; Q9GZR1; Recombinant SENP6 catalytic domain, aminoluciferin luminescence; inhibition, % at 10 µM; 330,000 tested, 1.8% active; AID 2599;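 active means inhibition above about 50% at the single tested dose, limit read from the data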
Target sequence (Q9GZR1 628-1112 limits assumed): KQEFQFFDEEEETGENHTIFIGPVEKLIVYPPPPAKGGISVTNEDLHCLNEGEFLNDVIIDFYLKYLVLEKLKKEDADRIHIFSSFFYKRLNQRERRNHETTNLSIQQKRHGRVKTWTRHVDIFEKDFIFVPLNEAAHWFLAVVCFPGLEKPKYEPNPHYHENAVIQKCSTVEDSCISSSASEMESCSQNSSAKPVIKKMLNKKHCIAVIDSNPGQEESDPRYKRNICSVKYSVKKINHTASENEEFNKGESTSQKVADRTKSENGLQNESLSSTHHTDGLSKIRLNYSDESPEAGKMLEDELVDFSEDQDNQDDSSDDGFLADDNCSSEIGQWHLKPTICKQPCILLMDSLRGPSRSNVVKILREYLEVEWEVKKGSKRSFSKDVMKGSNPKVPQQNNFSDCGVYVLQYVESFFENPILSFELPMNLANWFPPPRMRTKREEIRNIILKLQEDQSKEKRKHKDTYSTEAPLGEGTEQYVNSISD
SENP8 block-2: blocks the human protease SENP8; 330,000 tested, 1.2% active; inhibition, % at 10 µM; purified SENP8, Z-RLRGG-aminoluciferin cleavage, luminescence; in the data active means inhibition above about 50%
Apaf1 inhib: blocks human Apaf-1 apoptosome activity | reconstituted apoptosome caspase-3 activity, DEVD-Rh110 fluorescence | 330,000 tested, 0.71% active | O14727 | inhibition, % at 20 µM | AID 489030; active means inhibition of at least 40% at 20 µM
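Material: reconstituted apoptosome with Apaf-1, cytochrome c, caspase-9, procaspase-3, dATP / Buffer or medium: pH 7.5 Hepes buffer with CHAPS, BSA, DTT / Also added: cytochrome c with DEVD-Rh110 / Schedule: compound with Apaf-1, dATP, procaspase-3 30 min, then 50 min reaction, room temperature / Technique: rhodamine 110 fluorescence at Ex 480/Em 540 nm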
SENP7 inh: SENP7 protease inhibition; Q9BQF6; recombinant SENP7, Z-RLRGG-aminoluciferin luminescence, 40 min; inhibition, % at 5 µM; 330,000 tested, 1.5% active;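 active means inhibition above about 50% at the single test dose, limit read from the data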
SENP1 FRET inh: blocks the human SENP1 SUMO protease catalytic domain; recombinant SENP1 catalytic domain, CyPet-SUMO1-YPet FRET cleavage; inhibition, % at 10 µM; 360,000 tested, 0.21% active; AID 624204;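 active means inhibition at least 30% at 10 µM, raw YFP signal under a set limit, fluorescence ratio 0.5 to 1.5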
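Test system: hSENP1 catalytic domain, recombinant; Amount: 20 pM final SENP1 enzyme; Medium: Tris pH 8 buffer plus EDTA, NaCl, BME, BSA, NP40, catalase; Schedule: 50 min enzyme reaction, room temperature, light-protected; Technique: FRET fluorescence in CFP and YFP emission channels; Controls: no-enzyme wells low, DMSO-plus-enzyme wells high control.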
SENP8 confirm: confirmation of human SENP8 protease inhibitors. shares compounds with SENP7 inh. Recombinant SENP8, Z-RLRGG-aminoluciferin luminescence, 60 min. inhibition, % at 12.5 µM. 6,200 tested, 40% active. AID 488912;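 active means mean inhibition across replicates above about 50%, limit read from the data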
SENP6 confirm: confirmation of human SENP6 protease inhibitors | 6,200 tested, 58% active | recombinant SENP6, Z-RLRGG-aminoluciferin luminescence | shares compounds with SENP7 inh | AID 488915 | inhibition, % at 12.5 µM
SENP7 conf: confirmation of human SENP7 protease inhibitors; shares compounds with SENP7 inh; recombinant SENP7, Z-RLRGG-aminoluciferin luminescence, 40 min; inhibition, % at 12.5 µM; 6,200 tested, 69% active; AID 488917
Casp3 SENP sel: inhibits human caspase-3 in SENP selectivity test. shares compounds with SENP7 inh. purified caspase-3, Z-DEVD-aminoluciferin luminescence, 60 min. inhibition, % at 12.5 µM. 6,200 tested, 60% active;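 active means mean inhibition above about 50%, limit read from the data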
SENP luc ctr: counter-screen for SENP inhibitors: luminescence interference | shares compounds with SENP7 inh | inhibition, % at 12.5 µM | AID 488919 | 6,200 tested, 39% active | Pre-incubated SENP8/Z-RLRGG-aminoluciferin, luciferase luminescence interference;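 active means mean inhibition above about 50% when retested at one dose, limit read from the data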
Of the large screens only hits and unclear results are named; the others gave an inactive call (follow-up assays come after a bar, where shown).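 How the source made its calls, unless noted: active means mean inhibition above about 50% in the one-dose retest (limit read from the data); inactive means the rest.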

CC1(C)c2ssc(=S)c2-c2ccccc2N1C(=O)CSC1=NCCS1	none
COc1ccc(C(=O)COC(=O)c2ccco2)cc1	SENP6 block 72, SENP8 block-2 50, SENP7 inh 55 | SENP8 confirm 62 | SENP6 confirm 62 | SENP7 conf 86 | Casp3 SENP sel 85 | SENP luc ctr 71
COc1cccc(-c2nnc(-c3ccccc3[N+](=O)[O-])o2)c1	SENP7 inh 50 | SENP8 confirm inactive | SENP6 confirm inactive | SENP7 conf 67 | Casp3 SENP sel inactive | SENP luc ctr inactive
CN(C)S(=O)(=O)c1ccc(C(=O)Nc2nnc(SCc3ccccc3)s2)cc1	none
Cc1ccc2nc(-c3ccccn3)oc2c1	SENP6 block 83.3, SENP8 block-2 62.6, SENP7 inh 80.8 | SENP8 confirm inactive | SENP6 confirm 70.8 | SENP7 conf 95.4 | Casp3 SENP sel 89.2 | SENP luc ctr inactive
C=C(C)CNC(=O)c1ccc2nc(Cc3ccc(OC)cc3)oc2c1	SENP7 inh 50.9 | SENP8 confirm inactive | SENP6 confirm inactive | SENP7 conf 75.3 | Casp3 SENP sel 65.7 | SENP luc ctr inactive
COc1ccc(C)c2sc(=NC(=O)C(C)C)n(C)c12	none
COc1ccc(/C(N)=N/OC(=O)c2ccc([N+](=O)[O-])c(C)c2)cc1OC	none
Cc1nnc(SCc2cc(=O)[nH]c(/N=C(\N)Nc3ccccc3)n2)s1	none
CCNC(=O)C1(C)CCCN(Cc2ccc(Oc3ccccc3)cc2)C1 (centres undefined)	none (no result: SENP6 block, SENP8 block-2, Apaf1 inhib, SENP7 inh)
O=C(O)/C=C/c1cccc(NC(=O)c2ccc(Cl)cc2)c1	SENP6 block 74.3, SENP8 block-2 61.4, SENP7 inh 59.4 | SENP8 confirm 66.3 | SENP6 confirm 63.0 | SENP7 conf 88.5 | Casp3 SENP sel 84.1 | SENP luc ctr 71.0
COc1cc(/C=N/Nc2ccc(Cl)c(C(=O)O)c2)ccc1OC(=O)c1ccc(F)cc1	none
CC1=NN(C(N)=S)C(=O)C1N=Nc1ccc(Cl)cc1Cl (centres undefined)	SENP6 block 91.4, SENP8 block-2 93.6 | SENP8 confirm 81.4 | SENP6 confirm 85.6 | SENP7 conf 93.7 | Casp3 SENP sel 71.5 | SENP luc ctr 66.9
O=C(Nc1ccc2ncccc2c1)c1cccc(Br)c1	SENP6 block 53.4 | SENP8 confirm inactive | SENP6 confirm inactive | SENP7 conf 65.0 | Casp3 SENP sel inactive | SENP luc ctr inactive
O=C(/C=C/Nc1ccccc1)c1ccc(Oc2ncccn2)cc1	SENP6 block 76.2, SENP8 block-2 64.7, SENP7 inh 82.1 | SENP8 confirm inactive | SENP6 confirm 58.2 | SENP7 conf 59.2 | Casp3 SENP sel 82.4 | SENP luc ctr inactive
CC(C)N(CCNC(=O)c1nn(Cc2ccccc2)c(=O)c2ccccc12)C(C)C	none
C[C@@H]1CN([C@H](C)CO)C(=O)CCCn2cc(nn2)CO[C@H]1CN(C)S(=O)(=O)c1ccc(C#N)cc1	none (no result: SENP6 block, SENP8 block-2, Apaf1 inhib, SENP7 inh)
CC(C)c1ccc(-c2csc3ncnc(N4CCN(C)CC4)c23)cc1	none
CCOC(=O)c1sc(NC(=O)c2cccs2)cc1C	SENP6 block 83, SENP8 block-2 66, SENP7 inh 91 | SENP8 confirm inactive | SENP6 confirm 75 | SENP7 conf 98 | Casp3 SENP sel 81 | SENP luc ctr inactive
Cc1ccc2nc(-c3cccnc3)oc2c1	none
COc1ccccc1NC(=O)CCSc1ccc(C)cc1	SENP6 block 50.7 | SENP8 confirm inactive | SENP6 confirm inactive | SENP7 conf 63.4 | Casp3 SENP sel inactive | SENP luc ctr inactive
Cc1ccccc1C(=O)O/N=C(\N)c1ccncc1	SENP6 block 62, SENP7 inh 65 | SENP8 confirm inactive | SENP6 confirm inactive | SENP7 conf 79 | Casp3 SENP sel 81 | SENP luc ctr 55
CCOc1ccc(NS(=O)(=O)c2ccc(OCC(=O)N3CCCC3)cc2)cc1	SENP7 inh 91.2 | SENP8 confirm inactive | SENP6 confirm inactive | SENP7 conf inactive | Casp3 SENP sel inactive | SENP luc ctr inactive
Cc1noc(NS(=O)(=O)c2ccc(NC(=O)C(Cl)(Cl)Cl)cc2)c1C	none
CCOc1cc2c(C#N)c(N3CCNCC3)nc(N)c2c(N)n1	SENP6 block 88.3 | SENP8 confirm inactive | SENP6 confirm inactive | SENP7 conf inactive | Casp3 SENP sel inactive | SENP luc ctr inactive
CCNC(=S)NNC(=O)c1cc(-c2cccc(C)c2)nc2ccccc12	SENP6 block 85, SENP8 block-2 81, SENP7 inh 72 | SENP8 confirm 90 | SENP6 confirm 90 | SENP7 conf 98 | Casp3 SENP sel 96 | SENP luc ctr 92
CCc1nnc(NC(=O)c2cc3c(s2)CCCCC3)s1	none
CSc1ccc(N=Nc2c(C)[nH]n(C)c2=O)cc1	SENP7 inh 52.9 | SENP8 confirm inactive | SENP6 confirm inactive | SENP7 conf inactive | Casp3 SENP sel inactive | SENP luc ctr inactive
COc1cc(C(=O)NCC2CCCO2)cc(Br)c1OCc1ccccc1 (centres undefined)	none
CCn1cnc2cc(NCc3nc4ccccc4n3C)ccc21	SENP6 block 72.0, SENP8 block-2 68.2 | SENP8 confirm 77.6 | SENP6 confirm 77.4 | SENP7 conf 92.6 | Casp3 SENP sel 91.9 | SENP luc ctr 78.3
Cc1cnc(Nc2nc3ccccc3o2)nc1C(=O)Nc1cccc(C(F)(F)F)c1	none
S=C1NCCC12C(=S)Nc1ccccc12 (centres undefined)	none
CN(C)c1ccc(/C=N\NC(=O)c2cccc3cc[nH]c23)cc1	SENP6 block 86, SENP8 block-2 76, SENP7 inh 85 | SENP8 confirm 84 | SENP6 confirm 82 | SENP7 conf 95 | Casp3 SENP sel 80 | SENP luc ctr 64
COc1ccc(C(C(=O)NC2CCCC2)n2c(-c3cccs3)nc3ccccc32)cc1 (centres undefined)	none (no result: SENP6 block, SENP8 block-2, Apaf1 inhib, SENP7 inh)
CC(=O)C1CCC2C3CC=C4CC(SC(=N)N)CCC4(C)C3CCC12C (centres undefined)	none (no result: SENP6 block, SENP8 block-2, Apaf1 inhib, SENP7 inh)
